# Experimental data from publication PMC8897028 (Acta Pharmaceutica Sinica. B, 2021).
# Key:
# HaCaT cells [1] = test: cell proliferation MTT assay, HaCaT cells; assay type: cell-based, human; conditions: carvacrol 300 μmol/L, 24 h
# Method in brief: (§1)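 hTRPV3-transfected HEK293 or HaCaT cells were plated at 5 × 10^3 per well for 24 h, then exposed 24 h to TRPV3 activator and/or inhibitor in culture medium. MTT (5 mg/mL solution) was added for 4 h. Medium was removed, formazan dissolved in DMSO, and absorbance read at 490 nm.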
# [2] = system: HEK293 cells expressing hTRPV3; test: cell death assay; assay type: cell-based, human; conditions: 12 h, n = 4
# Method in brief: (§2)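 HEK293 cells 12 h after hTRPV3 transfection, or HaCaT cells, were seeded in six-well plates, randomly split into 6 groups, and treated 12 h in culture medium. Cells were detached with 0.25% trypsin (HEK293 1 min; HaCaT 7 min), centrifuged, and stained 30 min in PBS with Hoechst and PI. Five random fields per group were imaged. Death ratio = PI-labelled over Hoechst-labelled nuclei, averaged over five images; n = 4.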
# [3] = system: HEK293 cells expressing hTRPV3; test: cell proliferation MTT assay, HEK293 cells transfected with hTRPV3; assay type: cell-based, human; conditions: carvacrol 300 μmol/L, 24 h
# Method in brief: as §1
# C57BL/6J mice = test: ear swelling and chronic pruritus model induced by TRPV3 agonist carvacrol; assay type: in vivo, mouse; conditions: 3% carvacrol only; recorded 1 h on day 7
# Method in brief: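 Male C57BL/6J mice, 8–10 weeks old, were acclimatised for at least one week at 22 ± 2 °C on a 12 h light/dark cycle. The right ear received topical 3% carvacrol in ethanol/olive oil (4/1, v/v) once daily for 6 days. Test compound (1.0 mmol/L in 50 μL solvent) was applied 30 min after carvacrol; vehicle was solvent with 1% DMSO. Scratching was recorded for 1 h on day 7; n = 6–8 mice per group.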
# HaCaT cells [4] = test: cell death assay; assay type: cell-based, human; conditions: carvacrol 300 μmol/L alone; 12 h
# Method in brief: as §2
# mTRPV3 H426A = biological target: T1, mTRPV3 H426A (Mus musculus, UniProt Q8K424, H426A); test: whole-cell patch-clamp of mTRPV3 H426A mutant in HEK293 cells; assay type: cell-based
# T1 sequence (Q8K424 1-791 H426A): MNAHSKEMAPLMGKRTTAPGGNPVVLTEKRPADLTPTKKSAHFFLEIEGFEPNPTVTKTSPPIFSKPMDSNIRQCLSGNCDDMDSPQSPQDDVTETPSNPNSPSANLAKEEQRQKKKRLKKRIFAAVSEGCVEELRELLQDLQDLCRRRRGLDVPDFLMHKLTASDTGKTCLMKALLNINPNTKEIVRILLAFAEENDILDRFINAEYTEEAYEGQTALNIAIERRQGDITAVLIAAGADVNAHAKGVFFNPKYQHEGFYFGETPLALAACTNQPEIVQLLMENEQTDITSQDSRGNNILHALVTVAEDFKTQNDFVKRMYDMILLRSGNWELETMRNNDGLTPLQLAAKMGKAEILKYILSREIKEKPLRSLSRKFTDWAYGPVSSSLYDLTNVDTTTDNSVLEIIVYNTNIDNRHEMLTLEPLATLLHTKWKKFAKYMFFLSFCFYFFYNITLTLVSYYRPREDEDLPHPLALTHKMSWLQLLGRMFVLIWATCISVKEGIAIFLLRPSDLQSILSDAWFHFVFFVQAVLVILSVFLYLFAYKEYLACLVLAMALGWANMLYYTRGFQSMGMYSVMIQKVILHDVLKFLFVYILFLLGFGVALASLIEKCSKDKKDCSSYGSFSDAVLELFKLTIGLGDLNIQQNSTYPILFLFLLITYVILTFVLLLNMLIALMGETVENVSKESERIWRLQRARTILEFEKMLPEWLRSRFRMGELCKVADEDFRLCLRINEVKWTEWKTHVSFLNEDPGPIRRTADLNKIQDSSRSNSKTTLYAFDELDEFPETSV
# Method in brief: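 The sequence-confirmed site-directed mTRPV3 mutant was transiently expressed in HEK293 cells, and EGFP-positive cells were recorded whole-cell 18 h post-transfection. Cells were held at 0 mV with 500-ms ramps from −100 to +100 mV every 2 s, at 22–24 °C. Compounds were diluted in perfusion solution.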
# hTRPV3 = biological target: T2, hTRPV3 (Homo sapiens, UniProt Q8NET8); test: inside-out single-channel recordings of HEK293 cells overexpressing hTRPV3; assay type: biochemical
# T2 sequence (Q8NET8 1-790): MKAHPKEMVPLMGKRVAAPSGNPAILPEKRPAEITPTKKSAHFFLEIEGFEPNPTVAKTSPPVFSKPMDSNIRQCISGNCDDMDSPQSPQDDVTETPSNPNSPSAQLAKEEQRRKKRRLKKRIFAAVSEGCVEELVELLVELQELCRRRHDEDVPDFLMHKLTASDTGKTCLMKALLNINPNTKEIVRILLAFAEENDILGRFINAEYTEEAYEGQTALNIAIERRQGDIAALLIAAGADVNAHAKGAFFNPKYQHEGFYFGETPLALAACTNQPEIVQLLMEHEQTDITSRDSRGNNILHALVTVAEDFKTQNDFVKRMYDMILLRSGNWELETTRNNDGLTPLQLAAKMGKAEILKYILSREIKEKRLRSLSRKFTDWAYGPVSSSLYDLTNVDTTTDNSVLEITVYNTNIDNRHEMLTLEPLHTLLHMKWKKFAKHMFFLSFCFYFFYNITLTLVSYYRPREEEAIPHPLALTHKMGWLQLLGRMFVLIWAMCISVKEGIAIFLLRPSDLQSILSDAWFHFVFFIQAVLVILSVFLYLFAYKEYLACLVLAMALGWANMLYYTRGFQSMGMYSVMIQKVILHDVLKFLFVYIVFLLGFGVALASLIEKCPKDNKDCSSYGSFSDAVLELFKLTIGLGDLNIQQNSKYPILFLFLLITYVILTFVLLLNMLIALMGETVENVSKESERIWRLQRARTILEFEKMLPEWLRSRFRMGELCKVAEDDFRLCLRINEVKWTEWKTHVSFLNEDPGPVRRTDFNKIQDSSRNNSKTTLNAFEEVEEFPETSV
# Method in brief: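 Inside-out patches from EGFP-identified HEK293 cells, 18 h after hTRPV3 transfection, used 6–10 MΩ pipettes. Patches were held at 0 mV, then stepped to +80 mV. Currents were sampled at 10 kHz, filtered at 2.9 kHz, at 22–24 °C. All-points histograms were Gaussian-fitted for conductance and mean open probability; n = 4.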
# hTRPA1 = hTRPA1 (Homo sapiens, UniProt O75762); test: whole-cell patch-clamp of TRPA1 currents in HEK293 cells; assay type: cell-based; conditions: ruthenium red 20 μmol/L; current activated by AITC 300 μmol/L
# Method in brief: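 Human channel cDNAs were transiently transfected into HEK293 cells with Lipofectamine 2000. EGFP-positive cells were recorded whole-cell 18 h later at 22–24 °C with ~4.0 MΩ fire-polished pipettes. Cells were held at 0 mV with 500-ms ramps from −100 to +100 mV every 2 s. Test compound in perfusion solution was co-applied with agonist, and average current inhibition was summarised; n = 4–6.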
# Sequence of hTRPA1 (O75762 whole entry, the tested form may be a part): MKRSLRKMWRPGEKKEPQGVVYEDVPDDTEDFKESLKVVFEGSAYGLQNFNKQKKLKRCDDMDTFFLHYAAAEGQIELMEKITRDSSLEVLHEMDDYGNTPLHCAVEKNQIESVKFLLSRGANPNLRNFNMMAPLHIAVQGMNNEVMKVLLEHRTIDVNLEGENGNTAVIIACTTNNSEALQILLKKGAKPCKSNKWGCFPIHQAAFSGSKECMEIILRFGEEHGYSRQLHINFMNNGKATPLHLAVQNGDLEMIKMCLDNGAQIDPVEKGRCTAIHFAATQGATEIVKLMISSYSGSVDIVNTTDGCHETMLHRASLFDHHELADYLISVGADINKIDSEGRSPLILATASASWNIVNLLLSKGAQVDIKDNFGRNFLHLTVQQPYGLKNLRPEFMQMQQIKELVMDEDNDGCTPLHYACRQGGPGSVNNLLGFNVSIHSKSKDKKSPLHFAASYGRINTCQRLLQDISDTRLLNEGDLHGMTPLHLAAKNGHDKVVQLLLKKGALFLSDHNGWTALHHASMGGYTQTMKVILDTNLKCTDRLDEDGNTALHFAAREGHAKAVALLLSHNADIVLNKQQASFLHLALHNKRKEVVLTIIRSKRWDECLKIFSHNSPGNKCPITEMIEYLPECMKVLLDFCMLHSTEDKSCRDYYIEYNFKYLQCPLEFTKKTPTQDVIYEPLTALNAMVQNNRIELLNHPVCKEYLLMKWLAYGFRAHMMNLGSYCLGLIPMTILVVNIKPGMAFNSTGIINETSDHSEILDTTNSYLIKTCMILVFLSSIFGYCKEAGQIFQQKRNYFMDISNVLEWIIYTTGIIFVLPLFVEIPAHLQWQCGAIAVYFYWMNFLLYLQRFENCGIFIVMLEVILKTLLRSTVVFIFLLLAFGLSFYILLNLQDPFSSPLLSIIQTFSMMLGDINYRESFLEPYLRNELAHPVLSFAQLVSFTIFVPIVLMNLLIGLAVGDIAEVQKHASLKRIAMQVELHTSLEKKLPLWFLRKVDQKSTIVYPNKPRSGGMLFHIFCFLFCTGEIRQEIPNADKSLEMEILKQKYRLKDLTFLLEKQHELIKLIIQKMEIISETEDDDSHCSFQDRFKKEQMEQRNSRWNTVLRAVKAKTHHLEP
smiles,measurement,setting,value
"Cc1ccc(C(C)C)cc1O [carvacrol, reference compound]",cell proliferation,HaCaT cells [1],suppressed the cell proliferation
same,cell death ratio,"[2]; carvacrol 300 μmol/L alone, vehicle 5.3 ± 0.5%",21.1 ± 1.9%
same,cell proliferation,[3],suppressed the cell proliferation
same,number of scratching bouts,C57BL/6J mice,113.0 ± 16.9
same,cell death ratio,HaCaT cells [4],13.0 ± 2.1%
same,activation of H426A mutant current,mTRPV3 H426A; carvacrol 300 μmol/L,activated
same,increase of channel open probability versus vehicle,hTRPV3; carvacrol 300 μmol/L alone,about 90 fold
same,single channel conductance,hTRPV3; carvacrol 300 μmol/L alone,168.4 ± 2.1 pS
same,channel open probability,"hTRPV3; carvacrol 300 μmol/L alone, vehicle control 0.3 ± 0.2%",26.9 ± 5.5%
"N.N.N.N.N.N.N.N.N.N.N.N.N.N.[Cl-].[Cl-].[Cl-].[Cl-].[Cl-].[Cl-].[O-2].[O-2].[Ru+3].[Ru+3].[Ru+4] [ruthenium red, reference compound]",cell death ratio,[2]; ruthenium red positive control with carvacrol 300 μmol/L,14.3 ± 1.7%
same,inhibition of TRPA1 current,hTRPA1,inhibited
same,channel open probability,"hTRPV3; RR 20 μmol/L with carvacrol 300 μmol/L, from 26.9 ± 5.5%, n = 4",0.5 ± 0.4%
same,single-channel conductance,"hTRPV3; RR 20 μmol/L with carvacrol 300 μmol/L, from 175.2 ± 0.9 pS, n = 4",122.8 ± 5.5 pS
"NCCOB(c1ccccc1)c1ccccc1 [2-APB, 2-aminoethoxydiphenyl borate, reference compound]",activation of H426A mutant channel,mTRPV3 H426A; 2-APB 50 μmol/L,not activated
